Experimental data from ChEMBL document CHEMBL3352512, “Thiazolidone derivatives as inhibitors of chikungunya virus” (Eur J Med Chem, 2015).
The source made the active and inactive calls. The calls are words filed in the database; no cut-off is given here.

What was measured:
[1] = Cytotoxicity against african green monkey Vero cells assessed as reduction in cell viability after 72 hrs by cell titer-blue fluorescent assay; type: cell-based; conditions: chlorocebus sabaeus
Procedure, shortened: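 Uninfected Vero (CCL-81) cells were seeded at 1 × 10^5 cells/mL, grown for 24 h at 37°C with 5% CO2, then exposed to compound at 4 to 4000 µg/mL for 72 h. CellTiter-Blue was added for 2 h in the dark, and fluorescence was read at 560/590 nm. Viability is given as % of control, from at least three repeats.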

Chikungunya virus [2] = experiment: Antiviral activity against Chikungunya virus LR2006_OPY1 infected in african green monkey Vero cells assessed as reduction in virus-induced cytopathogenicity after 3 days by cell titer-blue fluorescent assay; type: functional, cell-based; conditions: 72 h
Chikungunya virus [3] = experiment: Antiviral activity against Chikungunya virus LR2006_OPY1 infected in african green monkey Vero cells assessed as reduction in virus-induced cytopathogenicity at 100 ug/mL after 3 days by cell titer-blue fluorescent assay; type: functional, cell-based

| Compound | CC50 at 72 h [1] | IC50 (Chikungunya virus [2]) | inhibition (Chikungunya virus [3]) |
| --- | --- | --- | --- |
| NC1=NC(=O)/C(=C/c2ccccc2[N+](=O)[O-])S1 | > 100 µM | 40.1 µM |  |
| COc1ccc(/C=C2\SC(=S)NC2=O)cc1 | > 100 µM |  | inactive |
| O=C1NC(=S)S/C1=C\c1cccs1 | > 100 µM |  | inactive |
| O=C1NC(=S)S/C1=C\c1ccc(Cl)cc1 | > 100 µM |  | inactive |
| O=C1NC(=S)S/C1=C\c1ccccc1[N+](=O)[O-] | > 100 µM |  | inactive |
| CN(C)c1ccc(/C=C2\SC(=S)NC2=O)cc1 | > 100 µM |  | inactive |
| N=C1NC(=O)/C(=C/c2ccc(O)cc2)S1 [MIRIN] | > 100 µM |  | inactive |
| O=C1NC(=S)S/C1=C\c1ccc(O)cc1 | > 100 µM |  | inactive |
| O=C1NC(=S)S/C1=C\c1ccc2ccccc2c1 | > 100 µM | 3.6 µM |  |
